CSC inhib = cancer stem cell viability inhibitors, primary screen, luminescence; cancer stem cell-like cells viability; inhibition, % at 7.5 µM; hit rate 1.1% among 300,000; in the data active means inhibition above about 75%; inconclusive means no clear call, values can overlap the other calls; tested in HMLE shEcad cells
CHOP UPR activ = activators of apoptotic CHOP UPR arm, primary screen, cell-based, CHO-CHOP luciferase reporter, luminescence, uHTS; UPR activation; percent of tunicamycin response over DMSO baseline; AID 449763, 2010; activation, % at 10 µM; hit rate 0.34% among 330,000;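 active means at 10 µM dose, activation of 40% or more, normalized to positive control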;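 further: 100% = tunicamycin at 10 µg/mL and 0% = DMSO alone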
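System: CHO CHOP reporter cells. Amount: 500 cells per well. Buffer or medium: F12 medium, 10% FBS. Compound dosing: one dose, 10 µM in 0.5% DMSO. Incubation: 6 h compound exposure at 37 °C after overnight seeding. Technique: Steady-Glo luciferase luminescence. Benchmarks: tunicamycin and DMSO controls.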
UPR XBP1 act = activators of adaptive XBP1 UPR arm, primary screen, cell-based, CHO-XBP1 luciferase reporter, luminescence, uHTS | IRE1-XBP1 UPR activation; percent of tunicamycin response, DMSO as zero | activation, % at 20 µM | hit rate 0.33% among 330,000 | AID 463104, 2010;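 active means versus positive control, 20 µM dose yields 30% or more activation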;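 further: 100% = tunicamycin at 10 µg/mL and 0% = DMSO only wells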
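Material: IRE1-XBP1 luciferase reporter CHO line / Quantity: one thousand reporter cells per well / Buffer or medium: F12 with 10% serum / Compound: 20 µM single concentration, DMSO 1% / Times: 6 h treatment, 37 °C / Detection: Steady-Glo luciferase glow luminescence, 10 min after reagent addition / Benchmarks: tunicamycin high, DMSO low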
Mdm2 MdmX PPI = inhibitors of human Mdm2-MdmX association, primary screen, cell-based, luminescence, split luciferase, SaOS-2, uHTS; Protein Mdm4 (Homo sapiens) + E3 ubiquitin-protein ligase Mdm2 (Homo sapiens), …; SaOS-2 split-luciferase Mdm2/MdmX complementation; inhibition, % at 8 µM; hit rate 3% among 330,000; AID 485346, 2010;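 active means inhibition of at least 50% at 8 µM in the primary screen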
Target sequence (O15151 whole entry, looked up): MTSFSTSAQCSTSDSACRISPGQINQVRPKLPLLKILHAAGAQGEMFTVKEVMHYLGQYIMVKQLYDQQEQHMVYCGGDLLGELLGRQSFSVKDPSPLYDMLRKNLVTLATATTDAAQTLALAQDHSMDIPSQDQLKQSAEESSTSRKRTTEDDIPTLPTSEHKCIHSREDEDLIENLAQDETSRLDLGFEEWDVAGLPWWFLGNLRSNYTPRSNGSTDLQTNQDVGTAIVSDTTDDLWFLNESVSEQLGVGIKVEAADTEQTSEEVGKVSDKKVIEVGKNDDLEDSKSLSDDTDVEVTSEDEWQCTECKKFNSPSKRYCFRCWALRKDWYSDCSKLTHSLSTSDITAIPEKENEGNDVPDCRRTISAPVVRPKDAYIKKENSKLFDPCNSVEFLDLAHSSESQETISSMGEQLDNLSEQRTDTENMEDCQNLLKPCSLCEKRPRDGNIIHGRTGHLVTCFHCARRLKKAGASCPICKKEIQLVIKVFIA
Target sequence (Q00987 whole entry, looked up): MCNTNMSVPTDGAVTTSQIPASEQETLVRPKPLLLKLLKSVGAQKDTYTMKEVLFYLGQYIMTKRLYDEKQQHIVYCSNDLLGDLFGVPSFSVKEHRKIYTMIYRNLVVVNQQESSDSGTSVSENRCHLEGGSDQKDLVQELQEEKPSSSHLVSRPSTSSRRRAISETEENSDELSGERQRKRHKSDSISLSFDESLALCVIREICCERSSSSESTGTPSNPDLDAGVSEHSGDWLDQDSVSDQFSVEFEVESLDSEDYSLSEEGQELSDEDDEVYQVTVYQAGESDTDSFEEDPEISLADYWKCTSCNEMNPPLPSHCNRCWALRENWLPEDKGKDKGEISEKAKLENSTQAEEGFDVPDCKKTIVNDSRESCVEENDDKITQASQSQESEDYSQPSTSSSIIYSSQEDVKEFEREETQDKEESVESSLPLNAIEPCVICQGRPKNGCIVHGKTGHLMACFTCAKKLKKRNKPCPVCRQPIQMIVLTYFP
T cruzi inh = inhibitors of intracellular T. cruzi growth, primary screen, luminescence, NIH3T3 host cells | T. cruzi beta-gal in NIH3T3, 90 h | inhibition, % (no concentration beside the values) | hit rate 1.4% among 300,000 | AID 1885, 2009;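 active means mean inhibition across valid replicates above about 55%, limit read from the data; inconclusive means mean below that limit but half or more replicates reach it; inactive means mean below it, under half of replicates reach it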;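 further: signal also drops with host cell toxicity which is not excluded here; 0% = plate median of DMSO wells and 100% = zero luminescence signal; higher percent means less beta-gal luminescence so fewer parasites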
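Incubation – ≥90 h infection period, 3 h prior cell attachment · System – NIH/3T3 fibroblasts plus reporter T. cruzi · Doses – compound pinned at 50 nL/well, DMSO · Read-out basis – percent inhibition of parasite-derived β-gal signal · Signal – luminescent β-galactosidase signal after 60 min lysis · Also added – 5000 T. cruzi trypomastigotes/well · Medium – Low-serum DMEM with 2% FBS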
Beta apoptosis = inhibitors of cytokine-induced beta cell apoptosis, primary screen, luminescence; INS-1E cytokine-induced death, ATP luminescence, 48 h; percent of positive-control rescue, neutral wells zero; protection from apoptosis, % (no concentration beside the values); hit rate 0.8% among 300,000; AID 435005, 2010;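 active means Every replicate reaches about 75%, or at least half do and their mean reaches it too, limit read from the data; inconclusive means At least half of replicates reach the limit but their mean does not; inactive means Under half of replicates reach the limit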;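 further: 0% = cytokine-treated negative control wells and 100% = positive control rescue; higher means more ATP so stronger rescue from cytokine killing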
Mdm2-MdmX conf = Mdm2-MdmX complex disruptors, retested hits, confirmation, luminescence, single concentration; shares compounds with Mdm2 MdmX PPI; Mdm2-MdmX binding, luminescent assay; inhibition, % at 8 µM; hit rate 55% among 10,000; in the data active means inhibition above about 40%
Full FLuc ctr = full-length luciferase signal inhibition, confirmation, counter-screen for Mdm2/MdmX interaction inhibitor project, cell-based, single concentration, SaOS-2. shares compounds with Mdm2 MdmX PPI. SaOS-2 full-length luciferase counterscreen, luminescence. inhibition, % at 8 µM. hit rate 77% among 6,200;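 active means mean inhibition at 8 µM reaching about 37%, which flags the compound as non-specific, limit read from the data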;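 further: p53-null SaOS-2 cells with luciferase driven by a doxycycline-inducible promoter; compound on cells about two nights before reading with doxycycline added after day one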
* marks the source's active call; other numbers are inactive results; ? = inconclusive; / = not tested or not shown. This is a sample that favours compounds with a hit; in the whole collection about 5% have one here.

SMILES	CSC inhib	CHOP UPR activ	UPR XBP1 act	Mdm2 MdmX PPI	T cruzi inh	Beta apoptosis	Mdm2-MdmX conf	Full FLuc ctr
COc1ccc(C(O)(CC(C)C)C(CN2CCOCC2)c2ccccc2)cc1 (stereo not drawn)	40	0	2	77*	-7	1	77*	31
COc1ccc(OC(=O)C(C)N2C(=O)c3ccccc3C2=O)cc1 (stereo not drawn)	/	-1	-5	15	6	/	/	/
COc1ccc(NC(=O)C(=O)c2cn(CC(=O)N3CCCC3)c3ccccc23)cc1	1	6	8	58*	5	9	55*	89*
C/C(=N\NC(=O)c1cc(C)nc2ccccc12)c1ccccn1	96*	85*	5	76*	/	104*	67*	36*
CCn1c(=N)n(CC(=O)c2ccc(Cl)c(Cl)c2)c2ccccc21	42	15	1	-70	17	4	/	/
O=C1NC[C@@H](c2ccccc2)OC(=O)[C@@H](Cc2ccc(F)cc2)CC/C=C/C[C@H]1CC(=O)N(CCO)Cc1ccccc1	18	1	2	62*	/	9	47*	53*
CCOC(=O)c1c(NC(=O)Cn2nc(C(=O)O)c3ccccc3c2=O)sc2c1CCC(C)C2 (stereo not drawn)	29	-1	-1	7	-21	-3	/	/
O=[N+]([O-])c1ccccc1N(CC1CO1)S(=O)(=O)c1ccccc1 (stereo not drawn)	-6	1	-3	-11	-14	/	/	/
Cc1cc(C)c2nc(NC(=O)c3ccc([N+](=O)[O-])o3)sc2c1	-11	3	-2	32	36	/	/	/
CCOC(=O)c1c(NC(=O)C2COc3ccccc3O2)sc2c1CC(C)(C)NC2(C)C (stereo not drawn)	?	4	1	84*	27	9	52*	61*
CCc1ccc(/C=C(\C)C(=O)c2c(C)cc(C)[nH]c2=O)cc1	-6	-1	2	-18	-3	-4	/	/
C=CCNc1nc(-c2ccccn2)nnc1-c1ccccc1	-13	-3	3	55*	69*	4	60*	41*
CCN(CC(=O)Nc1ccc2c(c1)OCCO2)C(=O)/C=C/c1ccc([N+](=O)[O-])cc1	/	1	1	7	/	2	/	/
CCc1c(C)nc2ccc(Br)cc2c1SCCC#N	2	-1	3	67*	3	-8	59*	23
N#Cc1c(-c2ccccc2)c(C#N)c2nc3ccccc3n2c1N	4	-1	6	55*	0	49	48*	48*
COC(=O)N1C(=O)[C@@](c2ccc(OC)cc2)(C(C)C)N1C(=O)OC	10	-2	-3	51*	0	-8	28	/
CN(Cc1ccccc1)C(=O)COc1cc(Cl)ccc1Cl	1	2	1	13	6	-3	/	/
Cn1nnnc1Sc1ncnc2scc(-c3ccc(F)cc3)c12	35	5	5	100*	-35	-18	91*	54*
O=C(CNc1ccc(F)cc1Cl)Nc1cccc(S(=O)(=O)N2CCCCC2)c1	/	-1	-1	6	/	8	/	/
COc1ccc(-n2c3c(c(=O)[nH]c2=O)C(NC(C)=O)(C(F)(F)F)C(=O)N3)cc1 (stereo not drawn)	-1	-1	0	-1	-20	4	/	/
COc1ccc2cc(CN(CC3CCCO3)C(=S)Nc3ccccc3)c(=O)[nH]c2c1 (stereo not drawn)	6	2	3	52*	17	-1	51*	57*
O=C(c1cccc(S(=O)(=O)N2CCc3ccccc32)c1)N1CCN(c2ccccn2)CC1	-14	1	0	85*	21	8	84*	39*
CC(C)[C@H]1C=C(C(=O)O)O[C@@H](OCCCCO)C1	16	-2	0	12	-9	-6	/	/
COc1cc(CNC2CCCC2)cc(Cl)c1OCc1ccc(F)cc1	-5	1	-1	48	33	18	/	/
CCOC(=O)c1c(C)nn(Cc2ccccc2)c1N	/	-3	-2	-1	-15	-2	/	/
SMILES	CSC inhib	CHOP UPR activ	UPR XBP1 act	Mdm2 MdmX PPI	T cruzi inh	Beta apoptosis	Mdm2-MdmX conf	Full FLuc ctr
Clc1ccc(-c2nnc(-c3ccccc3)c(N3CCSCC3)n2)cc1	1	0	2	0	7	3	/	/
COc1ccccc1-n1cnc2c(c1=O)c1nc3ccccc3nc1n2-c1ccc(C)cc1	-2	1	-1	55*	8	1	73*	65*
CCOC(=O)c1ccc(Nc2nc(=O)c3cccnc3s2)cc1	31	1	1	71*	-2	-2	41*	73*
CCC(=O)NC(=S)NNC(=O)c1ccc(OC)cc1	20	1	-1	-25	-13	/	/	/
CCOc1ccccc1/C=N\Nc1cnn(Cc2ccccc2)c(=O)c1Cl	-3	-1	-3	53*	56*	-2	24	/
CC1CCCN(c2ccc(C(=O)NCc3ccc4c(c3)OCO4)cc2[N+](=O)[O-])C1 (stereo not drawn)	15	-1	2	-10	38	6	/	/
CCC(C)Nc1nc(N)c([N+](=O)[O-])c(Nc2ccccc2OC)n1 (stereo not drawn)	27	0	22	59*	16	-4	24	/
Cc1ccc(NC(=O)Cn2cc(C(F)(F)F)cc(Cl)c2=O)cc1S(=O)(=O)N1CCCCC1	-2	0	-4	11	7	6	/	/
CCN1CCN(Cc2ccc(NC(=O)c3ccc(C)c(NC(=O)c4cc(-c5ccc(Br)cc5)n[nH]4)c3)cc2C(F)(F)F)CC1	?	1	-3	99*	60*	-1	35	41*
Cc1ccc(C(=O)NC2c3ccccc3-c3ccccc32)cc1	82*	3	2	59*	5	-2	58*	54*
Cc1ccnc(NC(=O)CCCc2c[nH]c3ccccc23)c1	-15	3	-5	68*	-1	/	36	/
CCCCn1c(C23CC4CC(CC(C4)C2)C3)n[nH]c1=S	13	-3	-4	5	16	/	/	/
O=C(NCCCNC(=O)c1cc(Cl)ccc1Cl)c1ccccn1	14	2	-5	32	10	/	/	/
